The values below come from ChEMBL document CHEMBL3044720, “Phytotoxic Eremophilanes from Ligularia macrophylla” (J Agric Food Chem, 2007).

Assay [1] relates to Allium cepa. The experiment in a line: Inhibition of mitotic cell division in Allium cepa cv. Evergreen (onion) root tips assessed as cell count at prophase stage of cell cycle at 100 to 300 uM at 24 degC. The format is functional, organism-based.
In assay [2] the test system is Lactuca sativa. In words: Phytotoxic activity against Lactuca sativa (lettuce) seeds assessed as inhibition of germination at 100 uM at 26 degC measured 7 days post-drug dose. The format is functional, organism-based. An outline of the steps:
(§1)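 Each well held 5 mg lettuce or 10 mg bentgrass seed plus 250 µL of compound in water with 3% acetone final; acetone/water controls were included. Sealed plates were kept at 26 °C under continuous light (173 µmol/m²/s). Germination was rated visually on a 0–5 scale (0 = no effect, 5 = no germination/growth) against controls, after 7 days for lettuce and 12 days for bentgrass.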

For assay [3], the system named is Allium cepa. In words: Inhibition of mitotic cell division in Allium cepa cv. Evergreen (onion) root tips assessed as cell count at telophase stage of cell cycle at 100 to 300 uM at 24 degC. The format is functional, organism-based.
For assay [4], the system named is Cucumis sativus. The experiment in a line: Inhibition of photosynthetic electron transport rate in Cucumis sativa Straight Eight (cucumber) cotyledons assessed as chlorophyll fluorescence at 100 uM at 22 degC measured at 2 to 24 hr post-drug treatment under constant light by fluorometer analysis. The format is functional, organism-based. The method in brief:
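8 mm cotyledon discs were cut from 6-day-old cucumber 'Straight Eight'. Variable chlorophyll fluorescence was read with a pulse-modulated fluorometer before treatment, then at 2, 4, 8 and 24 h. Discs sat in 1 mL 0.1% Tween 20 with 100 µM compound, 0.1% acetone solvent control or 10 µM atrazine, at 22 °C under continuous light; triplicate.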

The subject of assay [5] is Lactuca sativa. The experiment in a line: Phytotoxic activity against Lactuca sativa (lettuce) seeds assessed as inhibition of germination at 1 uM at 26 degC measured 7 days post-drug dose. The format is functional, organism-based. An outline of the steps: as §1
Assay [6] concerns Coptotermes formosanus. In words: Antitermite activity against greater than third-instar stage of Coptotermes formosanus workers/1 soldier in compound-pretreated filter paper assessed as mortality at 0.5% at 26 degC after 13 days (reference value: 3.8 +/-4.8%). The format is functional. The method in brief:
(§2)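 Test material in acetone (100 µL) was blotted onto 2.5 cm filter paper discs, dried several hours, then moistened with 100 µL water. Each dish held 20 workers (third instar or greater) and two soldiers. Dishes were kept at ca. 100% RH and 26 °C, with water-only controls. Four replicates came from different colonies. Mortality was scored daily for 3 weeks, reported as mean and SD, and compared by ANOVA with Fisher LSD (P < 0.05).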

For assay [7], the system named is Coptotermes formosanus. The experiment in a line: Antitermite activity against greater than third-instar stage of Coptotermes formosanus workers/1 soldier in compound-pretreated filter paper assessed as mortality at 0.5% at 26 degC after 1 day (reference value: 0%). The format is functional. An outline of the steps: as §2
Assay [8] concerns Lactuca sativa. The experiment in a line: Phytotoxic activity against Lactuca sativa (lettuce) seeds assessed as inhibition of germination at 1000 uM at 26 degC measured 7 days post-drug dose. The format is functional, organism-based. An outline of the steps:
as §1

The subject of assay [9] is Lemna aequinoctialis. In words: Phytotoxic activity against three-frond Lemna paucicostata colonies assessed as growth inhibition at 100 uM after 4 days. The format is functional, organism-based. An outline of the steps: (§3)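 Hoagland medium at pH 5.5 was filter-sterilized, with compound added in acetone or EtOH (1% final); tested range 100 to 0.1 µM. Two three-frond colonies from 4–5-day-old stock cultures were placed per well. Total frond area was imaged on days 0–4, and % increase was taken relative to day 0. IC50 came from a four-parameter logistic fit in R drc.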

The subject of assay [10] is Coptotermes formosanus. The experiment in a line: Antitermite activity against greater than third-instar stage of Coptotermes formosanus workers/1 soldier in compound-pretreated filter paper assessed as mortality at 0.5% at 26 degC after 6 days (reference value: 2.5 +/-5%). The format is functional. The method in brief:
as §2

Assay [11] deals with Lactuca sativa. In words: Phytotoxic activity against Lactuca sativa (lettuce) seeds assessed as inhibition of germination at 10 uM at 26 degC measured 7 days post-drug dose. The format is functional, organism-based. The method in brief: as §1
In assay [12] the test system is Coptotermes formosanus. The experiment in a line: Antitermite activity against greater than third-instar stage of Coptotermes formosanus workers/1 soldier in compound-pretreated filter paper assessed as mortality at 0.5% at 26 degC after 21 days (reference value: 3.8 +/-4.8%). The format is functional. The method in brief:
as §2

Assay [13] has as its system Allium cepa. In words: Inhibition of mitotic cell division in Allium cepa cv. Evergreen (onion) root tips assessed as cell count at anaphase stage of cell cycle at 100 to 300 uM at 24 degC. The format is functional, organism-based.
Assay [14] has as its system Cucumis sativus. In words: Induction of cell membrane integrity disruption in Cucumis sativus (cucumber) cotyledons assessed as electrolyte leakage at 25 degC by conductivity meter analysis. The format is functional. An outline of the steps: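 Twenty-five 4 mm cucumber cotyledon discs (~50 mg fresh weight) were bathed in 5 mL of 2% sucrose, 1 mM MES pH 6.5, with 1% (v/v) acetone final in controls and treatments. Incubation was at 25 °C in darkness. Leakage into the bathing medium was followed over time by conductivity; six replicates per treatment.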

Assay [15] has as its system Coptotermes formosanus. In words: Antitermite activity against greater than third-instar stage of Coptotermes formosanus workers/1 soldier in compound-pretreated filter paper assessed as filter paper consumption at 0.5% at 26 degC after 21 days (reference value: 41.4 +/-5.6 mg). The format is functional.
Assay [16] deals with Agrostis stolonifera. The experiment in a line: Phytotoxic activity against Agrostis stolonifera seeds assessed as inhibition of germination at 1 uM at 26 degC measured 12 days post-drug dose. The format is functional, organism-based. An outline of the steps: as §1
Assay [17] relates to Allium cepa. In words: Inhibition of mitotic cell division in Allium cepa cv. Evergreen (onion) root tips assessed as cell count at metaphase stage of cell cycle at 100 to 300 uM at 24 degC. The format is functional, organism-based.
For assay [18], the system named is Lemna aequinoctialis. The experiment in a line: Phytotoxic activity against three-frond Lemna paucicostata colonies assessed as growth inhibition after 4 days. The settings on record: 96 h. The format is functional, organism-based. The method in brief: as §3
Assay [19] has as its system Agrostis stolonifera. The experiment in a line: Phytotoxic activity against Agrostis stolonifera seeds assessed as inhibition of germination at 10 uM at 26 degC measured 12 days post-drug dose. The format is functional, organism-based. An outline of the steps:
as §1

The test system of assay [20] is Cucumis sativus. The experiment in a line: Inhibition of photosynthetic electron transport rate in Cucumis sativa Straight Eight (cucumber) cotyledons assessed as chlorophyll fluorescence at 10 uM at 22 degC measured at 2 to 24 hr post-drug treatment under constant light by fluorometer analysis. The format is functional, organism-based. The method in brief: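 Cotyledon discs (8 mm) were cut from 6-day-old plants. Induced variable chlorophyll fluorescence was read on a pulse-modulated fluorometer before each disc was placed in 1 mL of 0.1% Tween 20, with or without treatment; the solvent control was 0.1% acetone. Discs were kept at 22 °C under continuous light and read again at 2, 4, 8 and 24 h. Each treatment was run in triplicate.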

In assay [21] the test system is Agrostis stolonifera. In words: Phytotoxic activity against Agrostis stolonifera seeds assessed as inhibition of germination at 100 uM at 26 degC measured 12 days post-drug dose. The format is functional, organism-based. The method in brief:
as §1

In assay [22] the test system is Agrostis stolonifera. In words: Phytotoxic activity against Agrostis stolonifera seeds assessed as inhibition of germination at 1000 uM at 26 degC measured 12 days post-drug dose. The format is functional, organism-based. An outline of the steps: as §1
Another assay deals with Colletotrichum acutatum. In words: Antifungal activity against Colletotrichum acutatum assessed as diameter of growth inhibitory zone at 10 ug after 4-5 days by direct bioautography. The format is functional. An outline of the steps: (§4)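 Direct TLC bioautography against strawberry-anthracnose Colletotrichum isolates grown on PDA at 24 ± 2 °C under a 12 h photoperiod. Conidia were harvested from 7–10-day cultures and filtered. Developed plates carrying 10 µg/spot were sprayed with 10^5 spores/mL and held in a moisture chamber for 4 days at 26 °C with a 12 h photoperiod. Zone diameters were measured 4–5 days after treatment.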

The next assay deals with Colletotrichum fragariae. In words: Antifungal activity against Colletotrichum fragariae assessed as growth inhibition at 10 ug after 4-5 days by direct bioautography. The format is functional, organism-based. The method in brief: as §4
Assay [23] deals with Colletotrichum gloeosporioides. In words: Antifungal activity against Colletotrichum gloeosporioides assessed as growth inhibition at 10 ug after 4-5 days by direct bioautography. The format is functional, organism-based. An outline of the steps:
as §4

Active and inactive are the calls of the source. No cut-off for these calls is given here.

A word on the mortality: it is the percentage killed. Take `Cc1coc2c1[C@@H]1OC(=O)[C@H]3CCC[C@H](C2)[C@@]31C`: the inhibition result in the assay on Allium cepa [1], in the assay on Lactuca sativa [2], with Allium cepa [3], with Cucumis sativus [4], in the assay with Lactuca sativa [5] and in the assay on Lactuca sativa [8] was “inactive” each time. Also, the inhibition result with Lactuca sativa [11], in the assay with Allium cepa [13], in the assay on Agrostis stolonifera [16] and in the assay on Allium cepa [17] was “inactive” throughout. Also, the mortality amounted to 3.8% in the assay on Coptotermes formosanus [6], 1.3% in the assay with Coptotermes formosanus [7], 1.3% with Coptotermes formosanus [10] and 8.8% with Coptotermes formosanus [12]. For the same compound, in the assay with Lemna aequinoctialis [9], the “growth inhibition (GI)” value was “inactive”. For the same compound, the result in the assay on Cucumis sativus [14] was inactive. Also, the Activity in the assay on Coptotermes formosanus [15] came out at 43.1 mg.
As usually defined, the IC50 is the point on the concentration scale where inhibition reaches its midpoint. As to `C/C=C(/C)C(=O)O[C@@H]1c2c(C)coc2C[C@@]2(O)CCC[C@H](C)[C@@]12C`, the inhibition entry in the assay on Allium cepa [1], in the assay on Lactuca sativa [2], in the assay on Allium cepa [3], in the assay on Lactuca sativa [5], with Lactuca sativa [11] and with Allium cepa [13] was “inactive” in each case. Moreover, the inhibition result with Agrostis stolonifera [19], with Agrostis stolonifera [16] and with Allium cepa [17] was “inactive” each time. Besides, the inhibition result with Cucumis sativus [4] is “Active”. Also, in the assay with Lemna aequinoctialis [18], the half-maximal inhibitory concentration (IC50) is 2940 nM. For the same compound, the mortality is 16.3% with Coptotermes formosanus [6], 1.3% in the assay with Coptotermes formosanus [7], 3.8% in the assay on Coptotermes formosanus [10] and 18.8% in the assay on Coptotermes formosanus [12]. For the same compound, the outcome in the assay on Cucumis sativus [14] was inactive. The Activity with Coptotermes formosanus [15] is 16.5 mg.
As to `CCNc1nc(Cl)nc(NC(C)C)n1`, the inhibition result in the assay with Cucumis sativus [20] is “inactive”.
Turning to `C=C1COC(=O)[C@@]12C[C@H]1CC[C@@H](OC(=O)/C(C)=C\C)[C@H](C)C1(C)C2` (single isomer, unassigned), the inhibition entry in the assay on Lactuca sativa [2], in the assay with Lactuca sativa [5], with Agrostis stolonifera [21], with Lactuca sativa [11], in the assay with Agrostis stolonifera [19] and with Agrostis stolonifera [16] was “inactive” each time. Besides, the mortality in the assay on Coptotermes formosanus [6] turned out to be 2.5%; in the assay with Coptotermes formosanus [7], 0%; in the assay with Coptotermes formosanus [10] it was 2.5%; with Coptotermes formosanus [12] it was 2.5%. In addition, the “growth inhibition (GI)” value in the assay with Lemna aequinoctialis [9] was “inactive”. In the assay on Coptotermes formosanus [15], the Activity was determined as 40 mg.
With `CC1=C2C3OC(=O)[C@H]4CCC[C@H](C[C@@H]2OC1=O)[C@]34C` (single isomer, unassigned), the inhibition entry with Lactuca sativa [2], with Lactuca sativa [5], with Agrostis stolonifera [21], with Lactuca sativa [11], with Agrostis stolonifera [19] and with Agrostis stolonifera [16] was “inactive” each time. Moreover, the “growth inhibition (GI)” value with Lemna aequinoctialis [9] is “inactive”. For the same compound, in the assay with Agrostis stolonifera [22], the inhibition entry is “Active”.
`CCCCC/C=C\C/C=C\CCCCCCCC(=O)O` [LINOLEIC ACID]: the Activity in the assay with Colletotrichum acutatum is on record as 2.9 mm; with Coptotermes formosanus [15], 44.6 mg. Further, the inhibition result in the assay with Lactuca sativa [2], in the assay with Lactuca sativa [5], with Lactuca sativa [8], in the assay on Agrostis stolonifera [21], with Lactuca sativa [11] and with Agrostis stolonifera [19] was “inactive” in each case. Besides, in the assay on Agrostis stolonifera [16], the inhibition entry is “inactive”. Further, the “growth inhibition (GI)” value (in the assay with Colletotrichum fragariae; in assay [23]) was “inactive” in each case. The mortality with Coptotermes formosanus [6] amounted to 5%; with Coptotermes formosanus [7], 2.5%; in the assay with Coptotermes formosanus [10], 3.8%; in the assay with Coptotermes formosanus [12], 6.3%.
On to `CC/C=C\C/C=C\C/C=C\CCCCCCCC(=O)O` [LINOLENIC ACID], for which the Activity with Colletotrichum acutatum is 2.9 mm; in the assay with Coptotermes formosanus [15], 44.2 mg. For the same compound, the inhibition result with Lactuca sativa [2], with Lactuca sativa [5], in the assay with Lactuca sativa [8], in the assay with Agrostis stolonifera [21], in the assay on Lactuca sativa [11] and in the assay on Agrostis stolonifera [19] was “inactive” throughout. Further, the inhibition entry with Agrostis stolonifera [22] and with Agrostis stolonifera [16] was “inactive” in each case. Also, the “growth inhibition (GI)” value (in the assay with Colletotrichum fragariae; in assay [23]) was “inactive” throughout. The mortality in the assay with Coptotermes formosanus [6] was determined as 5%; in the assay on Coptotermes formosanus [7], 0%; in the assay on Coptotermes formosanus [10], 0%; in the assay on Coptotermes formosanus [12], 6.3%.
